In brackets after ≈: the same amount, converted by molar mass. Activity calls are given as the source filed them. No cut-off for these calls is given here.
What was measured:
[1] = tested on: Neutrophil; assay: Inhibition of LTB4-stimulated human neutrophils migration after 30 mins by using CyQuant GR fluorescent dye; format: functional, cell-based
Outline: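 Human blood neutrophils (95-97% pure, isolated over Lympholyte-poly) at 5 × 10^6 cells/mL were preincubated with compound (3 × 10^-12 to 1 × 10^-6 M final) for 30 min at 37 C. Migration toward 100 ng/mL LTB4 across a polycarbonate membrane ran 90 min at 37 C. Migrated cells were lysed with CyQuant GR and read at 480/520 nm. IC50 was taken from a sigmoidal fit of % inhibition.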

[2] = molecular target: T1, Leukotriene B4 receptor 1 (Homo sapiens, UniProt Q15722); assay: Antagonist activity at BLT1 receptor expressed in human HL60 cells assessed as inhibition of LTB4-stimulated calcium flux after 30 mins; format: functional, cell-based, HL-60
Outline: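 HL-60 cells grown in RPMI-1640 with 20% FBS were plated at 2.0 × 10^5 cells/ml with 1 μM retinoic acid. They were dye-loaded in HBSS/20 mM HEPES/5 mM probenecid (0.05% BSA in the replacement buffer) for 1 h at 37 C. Compound (5 × 10^-11 to 3 × 10^-6 M final) was added for 30 min at room temperature, then 0.5 μM LTB4. Fluorescence was read every 1.5 s for 100 s and peak increase scored as % inhibition versus DMSO control.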

[3] = Solubility of compound in small intestinal contents in the fed state at pH 5; format: ADME
Outline: (§1)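 Solubility measured in simulated intestinal fluid at pH 5.0 (fed) or pH 6.5 (fasted), reported in μg/mL.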

[4] = Solubility of compound in small intestinal contents in the fasted state at pH 6.5; format: ADME; outline: as §1
[5] = molecular target: T2, Voltage-gated inwardly rectifying potassium channel KCNH2 (Homo sapiens, UniProt Q12809); assay: Inhibition of human ERG expressed in CHO cells at 3 uM assessed as reduction of current amplitude
[6] = molecular target: Cytochrome P450 2C19 (Homo sapiens, UniProt P33261); assay: Inhibition of CYP2C19 fluorescence method; format: ADME
Outline: (§2)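 Cytochrome P450 high-throughput panel (1A2, 2D6, 2C9, 2C19, 3A4) using fluorogenic substrates; IC50 reported.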

[7] = Cmax in Sprague-Dawley rat at 10 mg/kg, po; format: ADME, organism-based; design: dose 10 mg/kg, route oral; details: in vivo
Outline: (§3)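 Rat single-dose PK, n = 3, with oral dosing at 10 mg/kg and intravenous dosing at 2.5 or 5 mg/kg.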

[8] = molecular target: T3, Cytochrome P450 1A2 (Homo sapiens, UniProt P05177); assay: Inhibition of CYP1A2 by fluorescence method; format: ADME; outline: as §2
T3 sequence (P05177 whole entry): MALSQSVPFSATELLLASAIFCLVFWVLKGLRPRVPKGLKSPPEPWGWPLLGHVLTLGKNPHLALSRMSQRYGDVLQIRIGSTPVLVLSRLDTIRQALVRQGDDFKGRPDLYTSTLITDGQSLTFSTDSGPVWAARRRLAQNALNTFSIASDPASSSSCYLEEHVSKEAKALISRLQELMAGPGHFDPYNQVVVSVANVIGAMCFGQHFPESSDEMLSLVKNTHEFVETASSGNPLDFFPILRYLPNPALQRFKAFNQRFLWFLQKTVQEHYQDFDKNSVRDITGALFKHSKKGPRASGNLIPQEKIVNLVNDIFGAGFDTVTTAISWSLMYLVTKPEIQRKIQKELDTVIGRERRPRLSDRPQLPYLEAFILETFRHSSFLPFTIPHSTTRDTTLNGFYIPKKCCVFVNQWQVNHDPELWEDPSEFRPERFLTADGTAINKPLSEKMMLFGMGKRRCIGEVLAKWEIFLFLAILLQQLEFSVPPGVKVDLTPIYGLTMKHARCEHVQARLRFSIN

[9] = Half life in Sprague-Dawley rat at 5 mg/kg, iv; format: ADME, organism-based; design: dose 5 mg/kg, route intravenous; details: in vivo; outline: as §3
[10] = molecular target: T4, Leukotriene B4 receptor 2 (Homo sapiens, UniProt Q9NPC1); assay: Antagonist activity at FLAG-tagged human BLT2 receptor expressed in HEK293 cells assessed as inhibition of LTB4-stimulated calcium mobilization preincubated for 10 mins before LTB4 challenge; format: functional, cell-based
T4 sequence (Q9NPC1 whole entry): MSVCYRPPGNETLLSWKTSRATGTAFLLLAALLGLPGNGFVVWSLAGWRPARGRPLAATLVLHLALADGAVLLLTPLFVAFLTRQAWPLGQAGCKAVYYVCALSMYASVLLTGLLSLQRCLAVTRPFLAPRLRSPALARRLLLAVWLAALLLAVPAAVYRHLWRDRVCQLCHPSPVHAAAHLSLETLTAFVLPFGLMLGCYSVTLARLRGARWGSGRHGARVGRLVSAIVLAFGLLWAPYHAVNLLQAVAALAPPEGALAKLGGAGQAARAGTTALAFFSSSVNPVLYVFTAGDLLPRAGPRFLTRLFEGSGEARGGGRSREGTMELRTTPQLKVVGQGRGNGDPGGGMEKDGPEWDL

[11] = Oral bioavailability in Sprague-Dawley rat at 10 mg/kg, po; format: ADME, organism-based; details: in vivo; outline: as §3
[12] = molecular target: T1, Leukotriene B4 receptor 1; assay: Antagonist activity at FLAG-tagged human BLT1 receptor expressed in HEK293 cells assessed as inhibition of LTB4-stimulated calcium mobilization preincubated for 10 mins before LTB4 challenge; format: functional, cell-based
[13] = molecular target: Cytochrome P450 2D6 (Homo sapiens, UniProt P10635); assay: Inhibition of CYP2D6 fluorescence method; format: ADME
Outline: (§4)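 High-throughput CYP panel covering 1A2, 2D6, 2C9, 2C19 and 3A4, using fluorogenic substrates. IC50 was determined in μM.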

[14] = Lipophilicity, log D of compound at pH 7.4; details: buffer
[15] = molecular target: T5, Cytochrome P450 2C9 (Homo sapiens, UniProt P11712); assay: Inhibition of CYP2C9 fluorescence method; format: ADME
[16] = Volume of distribution at steady state in Sprague-Dawley rat at 5 mg/kg, iv; format: ADME, organism-based; design: dose 5 mg/kg, route intravenous; details: in vivo, read-out: Vdss; outline: as §3
[17] = Tmax in Sprague-Dawley rat at 10 mg/kg, po; format: ADME, organism-based; design: dose 10 mg/kg, route oral; details: in vivo; outline: as §3
[18] = molecular target: T5, Cytochrome P450 2C9; assay: Inhibition of CYP2C9 by LC/MS method; format: ADME
[19] = Clearance in Sprague-Dawley rat at 5 mg/kg, iv; format: ADME, organism-based; design: dose 5 mg/kg, route intravenous; details: in vivo; outline: as §3
[20] = Half life in Sprague-Dawley rat at 10 mg/kg, po; format: ADME, organism-based; design: dose 10 mg/kg, route oral; details: in vivo; outline: as §3
[21] = molecular target: Cytochrome P450 3A4 (Homo sapiens, UniProt P08684); assay: Inhibition of CYP3A4 fluorescence method; format: ADME; outline: as §4
[22] = molecular target: T2, Voltage-gated inwardly rectifying potassium channel KCNH2; assay: Inhibition of human ERG expressed in CHO cells assessed as reduction of current amplitude
[23] = Volume of distribution at steady state in Sprague-Dawley rat at 2.5 mg/kg, iv; format: ADME, organism-based; design: dose 2.5 mg/kg, route intravenous; details: in vivo, read-out: Vdss
[24] = Half life in Sprague-Dawley rat at 2.5 mg/kg, iv; format: ADME, organism-based; design: dose 2.5 mg/kg, route intravenous; details: in vivo
[25] = Clearance in Sprague-Dawley rat at 2.5 mg/kg, iv; format: ADME, organism-based; design: dose 2.5 mg/kg, route intravenous; details: in vivo
[26] = tested on: Cynomolgus monkey; assay: Antiinflammatory activity against ascaris suum antigen-evoked increase in neutrophils at bronchoalveolar lavage in cynomolgus monkey at 10 mg/kg, po after 1 hr treated before LTB4 challenge; format: functional, organism-based; design: dose 10 mg/kg; details: Macaca fascicularis, in the assay text read “before Ascaris suum antigen challenge” for “before LTB4 challenge”
Outline: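 Male cynomolgus monkeys (4-10 kg) naturally hypersensitive to Ascaris suum had baseline BAL 24 h before challenge. They were dosed orally with 10 mg/kg in 15% Labrasol in PEG. One hour later, under ketamine/xylazine, they received antigen aerosol for 90 s by endotracheal tube. BAL neutrophil percentage came from 300-cell LeukoStat differentials, with hemocytometer totals. Analysis by two-way ANOVA/Bonferroni; 3-21 animals per group.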

[27] = tested on: Cavia porcellus; assay: Antiinflammatory activity against LTB4-evoked eosinophilic pulmonary inflammation in Hartley guinea pig at 10 mg/kg, po after 1 hr treated before LTB4 challenge; format: functional, organism-based; design: dose 10 mg/kg
Outline: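 Male Hartley guinea pigs (250-350 g) were dosed orally with 10 mg/kg in 2% Klucel LF/0.1% Tween-80. One hour later they were exposed to 10 μg/mL LTB4 aerosol for 20 min. BAL (3 × 5 mL HBSS) was done 2 h after challenge under pentobarbital. Cells were counted, and differentials of at least 300 cells were taken on Wright-stained cytospins. Analysis by two-way ANOVA/Bonferroni; 4-20 animals per group.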

[28] = Homo sapiens, Neutrophil, 0.5 h, read-out: IC50

T1 sequence (Q15722 whole entry): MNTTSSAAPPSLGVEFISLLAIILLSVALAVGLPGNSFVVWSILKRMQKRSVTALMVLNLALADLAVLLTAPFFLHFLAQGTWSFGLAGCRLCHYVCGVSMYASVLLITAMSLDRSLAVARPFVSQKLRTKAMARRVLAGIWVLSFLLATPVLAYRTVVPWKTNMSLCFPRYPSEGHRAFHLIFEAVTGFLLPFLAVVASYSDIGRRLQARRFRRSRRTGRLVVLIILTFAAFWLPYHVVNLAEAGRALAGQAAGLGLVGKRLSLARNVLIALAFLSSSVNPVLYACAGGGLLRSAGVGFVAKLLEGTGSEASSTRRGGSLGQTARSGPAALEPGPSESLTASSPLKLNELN
T5 sequence (P11712 whole entry): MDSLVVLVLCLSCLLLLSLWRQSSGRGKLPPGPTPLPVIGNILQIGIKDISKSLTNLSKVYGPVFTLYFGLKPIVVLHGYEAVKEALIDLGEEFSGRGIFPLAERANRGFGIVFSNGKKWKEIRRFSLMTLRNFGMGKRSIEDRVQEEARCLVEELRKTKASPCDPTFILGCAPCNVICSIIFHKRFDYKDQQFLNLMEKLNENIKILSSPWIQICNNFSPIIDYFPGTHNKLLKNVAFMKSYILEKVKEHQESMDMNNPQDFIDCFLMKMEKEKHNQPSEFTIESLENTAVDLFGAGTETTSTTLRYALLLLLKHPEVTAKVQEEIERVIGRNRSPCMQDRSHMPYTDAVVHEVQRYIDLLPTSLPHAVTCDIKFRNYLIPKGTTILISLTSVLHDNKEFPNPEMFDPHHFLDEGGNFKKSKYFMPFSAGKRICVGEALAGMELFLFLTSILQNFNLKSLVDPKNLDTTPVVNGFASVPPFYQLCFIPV
T2 sequence (Q12809 whole entry): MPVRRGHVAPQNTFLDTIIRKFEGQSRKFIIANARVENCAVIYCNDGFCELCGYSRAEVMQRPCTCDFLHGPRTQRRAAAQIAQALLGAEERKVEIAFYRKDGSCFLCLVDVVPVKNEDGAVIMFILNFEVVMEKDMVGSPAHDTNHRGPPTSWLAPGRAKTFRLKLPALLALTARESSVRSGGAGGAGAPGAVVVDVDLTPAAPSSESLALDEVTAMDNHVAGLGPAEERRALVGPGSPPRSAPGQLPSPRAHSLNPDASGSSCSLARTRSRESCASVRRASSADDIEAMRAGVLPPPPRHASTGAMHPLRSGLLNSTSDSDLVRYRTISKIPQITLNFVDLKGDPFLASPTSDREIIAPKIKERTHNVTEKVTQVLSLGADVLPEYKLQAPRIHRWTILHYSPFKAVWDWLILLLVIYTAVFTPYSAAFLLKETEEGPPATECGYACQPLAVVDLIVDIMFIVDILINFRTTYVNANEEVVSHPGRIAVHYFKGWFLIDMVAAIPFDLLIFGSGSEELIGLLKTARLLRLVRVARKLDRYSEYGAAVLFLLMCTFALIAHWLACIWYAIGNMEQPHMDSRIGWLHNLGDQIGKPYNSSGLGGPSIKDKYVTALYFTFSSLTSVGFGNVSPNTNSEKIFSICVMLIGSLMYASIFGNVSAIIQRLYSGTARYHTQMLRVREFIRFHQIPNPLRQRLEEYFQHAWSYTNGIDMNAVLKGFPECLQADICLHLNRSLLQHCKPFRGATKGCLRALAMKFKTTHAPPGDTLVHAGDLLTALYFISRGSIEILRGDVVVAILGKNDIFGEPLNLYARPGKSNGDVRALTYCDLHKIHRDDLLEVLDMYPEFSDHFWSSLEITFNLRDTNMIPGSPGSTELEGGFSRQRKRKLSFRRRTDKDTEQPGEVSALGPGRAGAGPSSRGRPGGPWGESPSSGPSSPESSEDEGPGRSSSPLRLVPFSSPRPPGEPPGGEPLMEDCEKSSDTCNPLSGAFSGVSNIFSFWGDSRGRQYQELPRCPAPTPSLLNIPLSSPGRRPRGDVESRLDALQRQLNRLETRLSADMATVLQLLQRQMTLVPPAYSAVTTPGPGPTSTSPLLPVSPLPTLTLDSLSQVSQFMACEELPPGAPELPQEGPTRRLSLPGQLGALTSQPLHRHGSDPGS
Chain of Cytochrome P450 2C19 (P33261 whole entry): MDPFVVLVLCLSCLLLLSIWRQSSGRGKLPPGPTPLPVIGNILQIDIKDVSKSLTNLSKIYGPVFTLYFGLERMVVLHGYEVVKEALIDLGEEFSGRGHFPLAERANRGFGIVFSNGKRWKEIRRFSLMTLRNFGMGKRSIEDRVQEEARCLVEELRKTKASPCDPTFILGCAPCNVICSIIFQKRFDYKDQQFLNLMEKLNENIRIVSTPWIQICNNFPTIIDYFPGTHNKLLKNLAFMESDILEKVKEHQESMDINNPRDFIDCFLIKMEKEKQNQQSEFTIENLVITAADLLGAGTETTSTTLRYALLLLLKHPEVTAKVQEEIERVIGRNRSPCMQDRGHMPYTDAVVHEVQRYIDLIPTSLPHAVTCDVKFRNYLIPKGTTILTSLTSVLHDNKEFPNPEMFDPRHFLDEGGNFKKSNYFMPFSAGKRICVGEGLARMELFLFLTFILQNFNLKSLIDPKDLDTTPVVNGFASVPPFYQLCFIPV
Chain of Cytochrome P450 2D6 (P10635 whole entry): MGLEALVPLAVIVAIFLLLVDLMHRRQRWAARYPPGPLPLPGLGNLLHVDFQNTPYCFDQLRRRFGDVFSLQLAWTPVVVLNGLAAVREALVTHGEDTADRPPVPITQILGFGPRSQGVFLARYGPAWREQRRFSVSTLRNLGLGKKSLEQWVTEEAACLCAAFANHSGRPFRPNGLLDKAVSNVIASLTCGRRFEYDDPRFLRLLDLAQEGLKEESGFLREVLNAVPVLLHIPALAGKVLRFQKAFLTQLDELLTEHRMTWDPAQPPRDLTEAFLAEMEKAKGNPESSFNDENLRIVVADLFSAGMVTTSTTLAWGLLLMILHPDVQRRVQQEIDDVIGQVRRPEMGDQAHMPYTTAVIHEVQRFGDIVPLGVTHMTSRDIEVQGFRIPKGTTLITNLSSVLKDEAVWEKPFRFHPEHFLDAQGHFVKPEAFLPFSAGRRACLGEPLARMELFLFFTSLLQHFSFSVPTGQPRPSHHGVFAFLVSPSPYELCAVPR
Chain of Cytochrome P450 3A4 (P08684 whole entry): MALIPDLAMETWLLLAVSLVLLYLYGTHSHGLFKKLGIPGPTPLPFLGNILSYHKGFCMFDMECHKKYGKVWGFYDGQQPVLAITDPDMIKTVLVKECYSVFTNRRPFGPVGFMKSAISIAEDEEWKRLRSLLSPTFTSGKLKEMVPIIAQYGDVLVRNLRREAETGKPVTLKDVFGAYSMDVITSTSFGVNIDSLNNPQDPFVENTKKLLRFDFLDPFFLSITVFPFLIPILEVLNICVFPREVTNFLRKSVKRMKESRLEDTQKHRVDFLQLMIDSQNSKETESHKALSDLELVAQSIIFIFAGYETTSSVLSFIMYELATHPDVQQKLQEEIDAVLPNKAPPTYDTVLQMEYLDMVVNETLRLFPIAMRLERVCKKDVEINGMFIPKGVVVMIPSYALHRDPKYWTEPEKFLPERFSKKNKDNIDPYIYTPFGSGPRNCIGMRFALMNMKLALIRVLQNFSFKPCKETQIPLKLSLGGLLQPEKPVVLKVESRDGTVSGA

O=C(O)CCCOc1cccc(CCCCCCOc2cc(-c3ccncc3)cc(-c3ccc4c(c3)OCO4)c2)c1CCC(=O)O
IC50 [1, 28]: 0.1 nM | IC50 ([2]; read-out: IC50): 0.22 nM

CCc1cc(C(C)=O)c(O)cc1OCCCCCC(C)(C)c1nn[nH]n1 [LY-255283]
IC50 ([1]; neutrophil): Not Active | IC50 ([2]; hl-60): Not Active

O=C(O)CCCOc1cccc(CCCCCCOc2cc(-c3ccncc3)cc(-c3ccncc3)c2)c1CCC(=O)O
solubility [3]: 61 µg/mL (≈ 105 µM) | solubility [4]: 22.7 µg/mL (≈ 39 µM) | INH [5]: Not Active | IC50 [6]: > 7500 nM | Cmax [7]: 310 nM | IC50 ([2]; read-out: IC50): 0.07 nM | IC50 [8]: > 7500 nM | half-life [9]: 4.52 h | IC50 [10]: 143 nM | bioavailability [11]: 10% | IC50 [12]: 71 nM | IC50 [13]: > 7500 nM | logD [14]: 1.78 | IC50 [15]: 340 nM | Vd [16]: 1.55 L/kg | Tmax [17]: 5 h | IC50 [18]: 900 nM | clearance [19]: 28.1 mL/min/kg | half-life [20]: 4.52 h | IC50 [21]: > 7500 nM

O=C(O)CCCOc1cccc(CCCCCCOc2cc(-c3cccc(F)c3)cc(-c3ccc4[nH]ccc4c3)c2)c1CCC(=O)O
IC50 ([2]; read-out: IC50): 14 nM

O=C(O)CCCOc1cccc(CCCCCCOc2cc(-c3ccc4c(c3)OCCO4)cc(-c3ccc4c(c3)OCCO4)c2)c1CCC(=O)O
IC50 ([2]; read-out: IC50): 140 nM

O=C(O)CCCOc1cccc(CCCCCCOc2cc(-c3ccncc3)cc(-c3cccc(F)c3)c2)c1CCC(=O)O
IC50 [1, 28]: 0.2 nM | IC50 ([2]; read-out: IC50): 0.18 nM

O=C(O)CCCOc1cccc(CCCCCCOc2cc(-c3ccccc3)cc(-c3ccsc3)c2)c1CCC(=O)O
IC50 [1, 28]: 0.2 nM | IC50 ([2]; read-out: IC50): 0.36 nM

O=C(O)CCCOc1cccc(CCCCCCOc2cc(-c3ccccc3)cc(-c3ccccc3)n2)c1CCC(=O)O
solubility [3]: 27.7 µg/mL (≈ 47.6 µM) | solubility [4]: 16.5 µg/mL (≈ 28.4 µM) | IC50 [1, 28]: 1.8 nM | INH [5]: Not Active | IC50 [6]: > 7500 nM | Cmax [7]: 2110 nM | IC50 ([2]; read-out: IC50): 0.48 nM | IC50 [8]: > 7500 nM | IC50 [22]: > 3000 nM | IC50 [10]: 3060 nM | Vd [23]: 0.3 L/kg | half-life [24]: 2.1 h | bioavailability [11]: 28% | IC50 [12]: 205 nM | IC50 [13]: > 7500 nM | clearance [25]: 7.53 mL/min/kg | Activity [26]: Active | IC50 [15]: > 12500 nM | Activity [27]: Active | Tmax [17]: 2.3 h | half-life [20]: 2.9 h | IC50 [21]: > 7500 nM

O=C(O)CCCOc1cccc(CCCCCCOc2cc(-c3ccc4c(c3)OCO4)cc(-c3ccc4c(c3)OCO4)c2)c1CCC(=O)O
IC50 ([2]; read-out: IC50): 5.39 nM

O=C(O)CCCOc1cccc(CCCCCCOc2cc(-c3cncnc3)cc(-c3cncnc3)c2)c1CCC(=O)O
IC50 ([2]; read-out: IC50): 5.35 nM

O=C(O)CCCOc1cccc(CCCCCCOc2cc(-c3ccccc3)cc(-c3ccc4c(c3)OCO4)c2)c1CCC(=O)O
IC50 [1, 28]: 0.7 nM | IC50 ([2]; read-out: IC50): 0.58 nM
